Experiments:
Format in all cases: functional
HOP-92 = test: Cytotoxicity against human HOP92 cells assessed as growth inhibition at 10 uM after 48 hrs by sulphorhodamine B assay; settings: HOP-92, 48 h, read-out: GI
How it was run: (§1)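 NCI-60 one-dose screen per the NCI Drug Evaluation Branch protocol. Cells given a single 10 µM concentration with 48 h continuous exposure. Growth estimated by sulphorhodamine B protein assay. Result expressed as percentage growth inhibition relative to untreated growth.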

NCI-H23 = test: Cytotoxicity against human NCI-H23 cells assessed as growth inhibition at 10 uM after 48 hrs by sulphorhodamine B assay; settings: NCI-H23, 48 h, read-out: GI; how it was run: as §1
[1] = Cytotoxicity against human EKVX cells assessed as growth inhibition at 10 uM after 48 hrs by sulphorhodamine B assay; settings: read-out: GI; how it was run: as §1
A549 = test: Cytotoxicity against human A549 cells assessed as growth inhibition at 10 uM after 48 hrs by sulphorhodamine B assay; settings: A549, 48 h, read-out: GI; how it was run: as §1
NCI/ADR-RES = test: Cytotoxicity against human NCI/ADR-RES cells assessed as growth inhibition at 10 uM after 48 hrs by sulphorhodamine B assay; settings: read-out: GI; how it was run: as §1
SNB-75 = test: Cytotoxicity against human SNB75 cells assessed as growth inhibition at 10 uM after 48 hrs by sulphorhodamine B assay; settings: SNB-75, 48 h, read-out: GI; how it was run: as §1
U-251 = test: Cytotoxicity against human U251 cells assessed as growth inhibition at 10 uM after 48 hrs by sulphorhodamine B assay; settings: U-251, 48 h, read-out: GI; how it was run: as §1
SNB-19 = test: Cytotoxicity against human SNB19 cells assessed as growth inhibition at 10 uM after 48 hrs by sulphorhodamine B assay; settings: SNB-19, 48 h, read-out: GI; how it was run: as §1
SF-295 = test: Cytotoxicity against human SF295 cells assessed as growth inhibition at 10 uM after 48 hrs by sulphorhodamine B assay; settings: SF-295, 48 h, read-out: GI; how it was run: as §1
DU-145 = test: Cytotoxicity against human DU145 cells assessed as growth inhibition at 10 uM after 48 hrs by sulphorhodamine B assay; settings: DU-145, 48 h, read-out: GI; how it was run: as §1
SF-268 = test: Cytotoxicity against human SF268 cells assessed as growth inhibition at 10 uM after 48 hrs by sulphorhodamine B assay; settings: SF-268, 48 h, read-out: GI; how it was run: as §1
PC-3 = test: Cytotoxicity against human PC3 cells assessed as growth inhibition at 10 uM after 48 hrs by sulphorhodamine B assay; settings: PC-3, 48 h, read-out: GI; how it was run: as §1
UACC-62 = test: Cytotoxicity against human UACC62 cells assessed as growth inhibition at 10 uM after 48 hrs by sulphorhodamine B assay; settings: UACC-62, 48 h, read-out: GI; how it was run: as §1
SK-MEL-2 = test: Cytotoxicity against human SK-MEL-2 cells assessed as growth inhibition at 10 uM after 48 hrs by sulphorhodamine B assay; settings: SK-MEL-2, 48 h, read-out: GI; how it was run: as §1
SK-MEL-5 = test: Cytotoxicity against human SK-MEL-5 cells assessed as growth inhibition at 10 uM after 48 hrs by sulphorhodamine B assay; settings: SK-MEL-5, 48 h, read-out: GI; how it was run: as §1
M14 = test: Cytotoxicity against human M14 cells assessed as growth inhibition at 10 uM after 48 hrs by sulphorhodamine B assay; settings: M14, 48 h, read-out: GI; how it was run: as §1
LOX IMVI = test: Cytotoxicity against human LOXIMVI cells assessed as growth inhibition at 10 uM after 48 hrs by sulphorhodamine B assay; settings: read-out: GI; how it was run: as §1
UO-31 = test: Cytotoxicity against human UO31 cells assessed as growth inhibition at 10 uM after 48 hrs by sulphorhodamine B assay; settings: UO-31, 48 h, read-out: GI; how it was run: as §1
CAKI-1 = test: Cytotoxicity against human Caki1 cells assessed as growth inhibition at 10 uM after 48 hrs by sulphorhodamine B assay; settings: CAKI-1, 48 h, read-out: GI; how it was run: as §1
RXF 393 = test: Cytotoxicity against human RXF393 cells assessed as growth inhibition at 10 uM after 48 hrs by sulphorhodamine B assay; settings: RXF 393, 48 h, read-out: GI; how it was run: as §1
ACHN = test: Cytotoxicity against human ACHN cells assessed as growth inhibition at 10 uM after 48 hrs by sulphorhodamine B assay; settings: read-out: GI; how it was run: as §1
SR = test: Cytotoxicity against human SR cells assessed as growth inhibition at 10 uM after 48 hrs by sulphorhodamine B assay; settings: read-out: GI; how it was run: as §1
A498 = test: Cytotoxicity against human A498 cells assessed as growth inhibition at 10 uM after 48 hrs by sulphorhodamine B assay; settings: A498, 48 h, read-out: GI; how it was run: as §1
RPMI-8226 = test: Cytotoxicity against human RPMI8226 cells assessed as growth inhibition at 10 uM after 48 hrs by sulphorhodamine B assay; settings: RPMI-8226, 48 h, read-out: GI; how it was run: as §1
MOLT-4 = test: Cytotoxicity against human MOLT4 cells assessed as growth inhibition at 10 uM after 48 hrs by sulphorhodamine B assay; settings: MOLT-4, 48 h, read-out: GI; how it was run: as §1
K562 = test: Cytotoxicity against human K562 cells assessed as growth inhibition at 10 uM after 48 hrs by sulphorhodamine B assay; settings: K562, 48 h, read-out: GI; how it was run: as §1
HL-60(TB) = test: Cytotoxicity against human HL-60(TB) cells assessed as growth inhibition at 10 uM after 48 hrs by sulphorhodamine B assay; settings: HL-60, 48 h, read-out: GI
How it was run: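 NCI-60 one-dose primary screen run to the Drug Evaluation Branch protocol. Cells are exposed to a single 10 µM concentration for 48 h continuously, and growth is read by SRB protein assay. Data are reported as percent growth of treated cells, expressed as % growth inhibition.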

SK-OV-3 = test: Cytotoxicity against human SKOV3 cells assessed as growth inhibition at 10 uM after 48 hrs by sulphorhodamine B assay; settings: SK-OV-3, 48 h, read-out: GI; how it was run: as §1
CCRF-CEM = test: Cytotoxicity against human CCRF-CEM cells assessed as growth inhibition at 10 uM after 48 hrs by sulphorhodamine B assay; settings: read-out: GI; how it was run: as §1
OVCAR-5 = test: Cytotoxicity against human OVCAR5 cells assessed as growth inhibition at 10 uM after 48 hrs by sulphorhodamine B assay; settings: OVCAR-5, 48 h, read-out: GI; how it was run: as §1
OVCAR-4 = test: Cytotoxicity against human OVCAR4 cells assessed as growth inhibition at 10 uM after 48 hrs by sulphorhodamine B assay; settings: OVCAR-4, 48 h, read-out: GI; how it was run: as §1
IGROV-1 = test: Cytotoxicity against human IGROV1 cells assessed as growth inhibition at 10 uM after 48 hrs by sulphorhodamine B assay; settings: IGROV-1, 48 h, read-out: GI; how it was run: as §1
T47D = test: Cytotoxicity against human T47D cells assessed as growth inhibition at 10 uM after 48 hrs by sulphorhodamine B assay; settings: read-out: GI; how it was run: as §1
Hs-578T = test: Cytotoxicity against human Hs578T cells assessed as growth inhibition at 10 uM after 48 hrs by sulphorhodamine B assay; settings: read-out: GI; how it was run: as §1
NCI-H522 = test: Cytotoxicity against human NCI-H522 cells assessed as growth inhibition at 10 uM after 48 hrs by sulphorhodamine B assay; settings: NCI-H522, 48 h, read-out: GI; how it was run: as §1
HT-29 = test: Cytotoxicity against human HT-29 cells assessed as growth inhibition at 10 uM after 48 hrs by sulphorhodamine B assay; settings: HT-29, 48 h, read-out: GI; how it was run: as §1
MCF7 = test: Cytotoxicity against human MCF7 cells assessed as growth inhibition at 10 uM after 48 hrs by sulphorhodamine B assay; settings: MCF7, 48 h, read-out: GI; how it was run: as §1
MDA-MB-435 = test: Cytotoxicity against human MDA-MB-435 cells assessed as growth inhibition at 10 uM after 48 hrs by sulphorhodamine B assay; settings: MDA-MB-435, 48 h, read-out: GI; how it was run: as §1
HCT-15 = test: Cytotoxicity against human HCT15 cells assessed as growth inhibition at 10 uM after 48 hrs by sulphorhodamine B assay; settings: HCT-15, 48 h, read-out: GI; how it was run: as §1
MDA-MB-468 = test: Cytotoxicity against human MDA-MB-468 cells assessed as growth inhibition at 10 uM after 48 hrs by sulphorhodamine B assay; settings: MDA-MB-468, 48 h, read-out: GI; how it was run: as §1
HCT-116 = test: Cytotoxicity against human HCT116 cells assessed as growth inhibition at 10 uM after 48 hrs by sulphorhodamine B assay; settings: HCT-116, 48 h, read-out: GI; how it was run: as §1

## COc1ccc(-c2c(C#N)c(N)nc3c2CCCC3C)cc1 (stereo unspecified)
HOP-92
  inhibition of growth at 10 µM: 20%
NCI-H23
  inhibition of growth at 10 µM: 11%
[1]
  inhibition of growth at 10 µM: < 10%
A549
  inhibition of growth at 10 µM: 15.7%
NCI/ADR-RES
  inhibition of growth at 10 µM: 24.1%
SNB-75
  inhibition of growth at 10 µM: 25.3%
U-251
  inhibition of growth at 10 µM: 20%
SNB-19
  inhibition of growth at 10 µM: 11%
SF-295
  inhibition of growth at 10 µM: < 10%
DU-145
  inhibition of growth at 10 µM: < 10%
SF-268
  inhibition of growth at 10 µM: < 10%
PC-3
  inhibition of growth at 10 µM: 16.2%
UACC-62
  inhibition of growth at 10 µM: 20%
SK-MEL-2
  inhibition of growth at 10 µM: < 10%
SK-MEL-5
  inhibition of growth at 10 µM: 14.5%
M14
  inhibition of growth at 10 µM: < 10%
LOX IMVI
  inhibition of growth at 10 µM: 12.3%
UO-31
  inhibition of growth at 10 µM: < 10%
CAKI-1
  inhibition of growth at 10 µM: < 10%
RXF 393
  inhibition of growth at 10 µM: 11.1%
ACHN
  inhibition of growth at 10 µM: < 10%
SR
  inhibition of growth at 10 µM: 36.6%
A498
  inhibition of growth at 10 µM: < 10%
RPMI-8226
  inhibition of growth at 10 µM: 34.1%
MOLT-4
  inhibition of growth at 10 µM: 21.3%
K562
  inhibition of growth at 10 µM: 28.4%
HL-60(TB)
  inhibition of growth at 10 µM: 11.7%
SK-OV-3
  inhibition of growth at 10 µM: < 10%
CCRF-CEM
  inhibition of growth at 10 µM: 16.3%
OVCAR-5
  inhibition of growth at 10 µM: < 10%
OVCAR-4
  inhibition of growth at 10 µM: 17.2%
IGROV-1
  inhibition of growth at 10 µM: < 10%
T47D
  inhibition of growth at 10 µM: 41%
Hs-578T
  inhibition of growth at 10 µM: < 10%
NCI-H522
  inhibition of growth at 10 µM: 14.6%
HT-29
  inhibition of growth at 10 µM: < 10%
MCF7
  inhibition of growth at 10 µM: 10%
MDA-MB-435
  inhibition of growth at 10 µM: < 10%
HCT-15
  inhibition of growth at 10 µM: 25.3%
MDA-MB-468
  inhibition of growth at 10 µM: 15.2%
HCT-116
  inhibition of growth at 10 µM: 15.7%

## COc1ccc(-c2c3c(nc4ncn(N)c(=N)c24)C(C)CCC3)cc1 (stereo unspecified)
NCI-H23
  inhibition of growth at 10 µM: 14.4%
[1]
  inhibition of growth at 10 µM: 21.5%
A549
  inhibition of growth at 10 µM: < 10%
NCI/ADR-RES
  inhibition of growth at 10 µM: < 10%
SNB-75
  inhibition of growth at 10 µM: 14.3%
U-251
  inhibition of growth at 10 µM: 16.7%
SNB-19
  inhibition of growth at 10 µM: < 10%
SF-295
  inhibition of growth at 10 µM: < 10%
DU-145
  inhibition of growth at 10 µM: < 10%
SF-268
  inhibition of growth at 10 µM: < 10%
PC-3
  inhibition of growth at 10 µM: < 10%
UACC-62
  inhibition of growth at 10 µM: 24%
SK-MEL-2
  inhibition of growth at 10 µM: 11%
SK-MEL-5
  inhibition of growth at 10 µM: < 10%
M14
  inhibition of growth at 10 µM: < 10%
LOX IMVI
  inhibition of growth at 10 µM: < 10%
UO-31
  inhibition of growth at 10 µM: < 10%
CAKI-1
  inhibition of growth at 10 µM: 10%
RXF 393
  inhibition of growth at 10 µM: < 10%
ACHN
  inhibition of growth at 10 µM: 14.5%
SR
  inhibition of growth at 10 µM: < 10%
A498
  inhibition of growth at 10 µM: < 10%
RPMI-8226
  inhibition of growth at 10 µM: < 10%
MOLT-4
  inhibition of growth at 10 µM: < 10%
K562
  inhibition of growth at 10 µM: < 10%
HL-60(TB)
  inhibition of growth at 10 µM: < 10%
SK-OV-3
  inhibition of growth at 10 µM: < 10%
CCRF-CEM
  inhibition of growth at 10 µM: < 10%
OVCAR-5
  inhibition of growth at 10 µM: < 10%
OVCAR-4
  inhibition of growth at 10 µM: 20%
IGROV-1
  inhibition of growth at 10 µM: < 10%
T47D
  inhibition of growth at 10 µM: 18.1%
Hs-578T
  inhibition of growth at 10 µM: < 10%
NCI-H522
  inhibition of growth at 10 µM: 26%
HT-29
  inhibition of growth at 10 µM: < 10%
MCF7
  inhibition of growth at 10 µM: < 10%
MDA-MB-435
  inhibition of growth at 10 µM: 19%
HCT-15
  inhibition of growth at 10 µM: 25%
MDA-MB-468
  inhibition of growth at 10 µM: < 10%
HCT-116
  inhibition of growth at 10 µM: 22.3%
